Assay results: ChEMBL document CHEMBL1147105, “In vitro and in vivo activities of PD 0305970 and PD 0326448, new bacterial gyrase/topoisomerase inhibitors with potent antibacterial activities versus multidrug-resistant gram-positive and fastidious organism groups” (2007)
Converted amounts (≈) assume the structure as drawn. The source made the active and inactive calls.

Tests used:
Staphylococcus aureus [1] = assay: Antibacterial efficacy against methicillin-resistant Staphylococcus aureus SA1417 infected orally dosed CD1 mouse model; assay type: functional
In short: (§1)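 Sepsis model in female CD1 mice (6–8 weeks, 18–22 g). Lethal i.p. challenge (0.5 ml) at ≥100 median lethal doses. Streptococci were given in Todd-Hewitt broth; other organisms were given with 20% hog gastric mucin. A single oral gavage dose (0.5 ml, in 0.5% methylcellulose) was given at the time of challenge. The PD50 (mg/kg) was calculated by probit analysis.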

Streptococcus pneumoniae [2] = assay: Bactericidal activity against Streptococcus pneumoniae SV1 at 0.008 ug/ml by time-kill study; assay type: functional, organism-based
In short: (§2)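 Time-kill in 10 ml of cation-adjusted Mueller-Hinton broth with 3% lysed horse blood, without agitation. Multiples of MIC tested. Samples taken at 0, 2, 4, 6 and 24 h and plated on tryptic soy agar with 5% sheep blood after ≥250-fold dilution, detection limit 10 CFU/ml. Counts read after 24 h at 35°C. Bactericidal defined as a ≥3 log10 drop from the starting inoculum within 24 h.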

Streptococcus pneumoniae [3] = assay: Bactericidal activity against Streptococcus pneumoniae SV1 at 2 ug/ml by time-kill study; assay type: functional, organism-based; in short: as §2
Enterococcus faecalis = assay: Antibacterial efficacy against Enterococcus faecalis MGH2 infected orally dosed CD1 mouse model; assay type: functional; in short: as §1
Streptococcus pyogenes [4] = assay: Bactericidal activity against Streptococcus pyogenes C203 at 2 ug/ml by time-kill study; assay type: functional, organism-based; in short: as §2
Streptococcus pyogenes [5] = assay: Antibacterial efficacy against Streptococcus pyogenes C203 infected orally dosed CD1 mouse model; assay type: functional; details: C203, po; in short: as §1
Staphylococcus aureus [6] = assay: Antibacterial efficacy against ciprofloxacin and methicillin-resistant Staphylococcus aureus SA2017 infected orally dosed CD1 mouse model; assay type: functional; in short: as §1
Streptococcus pyogenes [7] = assay: Bactericidal activity against Streptococcus pyogenes C203 at 0.008 ug/ml by time-kill study; assay type: functional, organism-based; in short: as §2
Streptococcus pneumoniae [8] = assay: Antibacterial efficacy against Streptococcus pneumoniae SVI infected orally dosed CD1 mouse model; assay type: functional; details: po; in short: as §1
Staphylococcus aureus [9] = assay: Antibacterial efficacy against methicillin-susceptible Staphylococcus aureus UC76 infected orally dosed CD1 mouse model; assay type: functional; details: UC76, po; in short: as §1

In the case of `O=C(O)c1cn(C2CC2)c2cc(N3CCNCC3)c(F)cc2c1=O` [CIPROFLOXACIN], the MIC (Staphylococcus aureus [1]) is reported as 0.5 µg/mL (≈ 1.51 µM), the ED50 (Staphylococcus aureus [1]; read-out: PD50) is reported as 18 mg/kg and the Activity (Streptococcus pneumoniae [2]) is reported as “Active”. The Activity (Streptococcus pneumoniae [3]) was “Active”, the MIC (Enterococcus faecalis) was 0.5 µg/mL (≈ 1.51 µM) and the Activity (Streptococcus pyogenes [4]) was “Active”. The MIC (Streptococcus pyogenes [5]) was 0.5 µg/mL (≈ 1.51 µM), the ED50 (Streptococcus pyogenes [5]; read-out: PD50) was > 100 mg/kg and the MIC (Staphylococcus aureus [6]) was > 64 µg/mL. The ED50 (Staphylococcus aureus [6]; read-out: PD50) was > 100 mg/kg, the Activity (Streptococcus pyogenes [7]) was “Active” and the MIC (Streptococcus pneumoniae [8]) was 2 µg/mL (≈ 6.04 µM). For the same molecule, the ED50 (Streptococcus pneumoniae [8]; read-out: PD50) was > 100 mg/kg, the MIC (Staphylococcus aureus [9]) was 0.06 µg/mL (≈ 0.181 µM) and the ED50 (Staphylococcus aureus [9]; read-out: PD50) was 9.1 mg/kg.
